Measurements: ChEMBL document CHEMBL4689842, “EUbOPEN Chemogenomics Library wave 1” (2021)
“And” between values parts separate entries of the source, which are not always exact repeats. Identical values can stand only once.

System: Fibroblast
Assay: Multiplex assay against human fibroblast
Assay type: toxicity, cell-based
Summary of the method: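 Live cells were stained at seeding with Hoechst33342, BioTracker Green Microtubule Cytoskeleton Dye, MitoTracker Red and Annexin V Alexa Fluor 680. Following compound addition, they were imaged on a CQ1 microscope at 37°C and 5% CO2 and gated by CellPathfinder machine learning into Hoechst high-intensity objects or normal cells, with normal cells split into healthy, pyknosed or fragmented nuclei and pyknosed cells into mitotic or apoptotic. Tubulin, mitochondrial-mass and membrane-permeability phenotypes are per cents of healthy-nucleus cells.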

[1] = 12 h, 1 µM, compound concentration 1 uM, replicate 1
[2] = 12 h, 1 µM, compound concentration 1 uM, replicate 2
[3] = 12 h, 10 µM, compound concentration 10 uM, replicate 1
[4] = 12 h, 10 µM, compound concentration 10 uM, replicate 2
[5] = 24 h, 1 µM, compound concentration 1 uM, replicate 1
[6] = 24 h, 1 µM, compound concentration 1 uM, replicate 2
[7] = 24 h, 10 µM, compound concentration 10 uM, replicate 1
[8] = 24 h, 10 µM, compound concentration 10 uM, replicate 2

CCOc1ccn(-c2ccc(F)cc2)c(=O)c1C(=O)Nc1ccc(Oc2ccnc(N)c2Cl)c(F)c1 [BMS-777607]
Population Apoptotic (%) [1]: 77%
Population Fragmented Nuclei (%) [1]: 30%
Population Healthy Nuclei (%) [1]: 58%
Population Hoechst High Intensity Objects (%) [1]: 13%
Population Membrane Permeable-Phenotype (%) [1]: 10%
Population Mitochondria Different-Phenotype (%) [1]: 4%
Population Mitotic Cells (%) [1]: 22%
Population Normal (%) [1]: 86%
Population Pyknosed Nuclei (%) [1]: 10%
Population Tubulin-Different-Phenotype (%) [1]: 22%
Total Cell Count [1]: 251
Population Apoptotic (%) [2]: 100%
Population Fragmented Nuclei (%) [2]: 56%
Population Healthy Nuclei (%) [2]: 39%
Population Hoechst High Intensity Objects (%) [2]: 29%
Population Membrane Permeable-Phenotype (%) [2]: 17%
Population Mitochondria Different-Phenotype (%) [2]: 17%
Population Mitotic Cells (%) [2]: 0%
Population Normal (%) [2]: 70%
Population Pyknosed Nuclei (%) [2]: 3%
Population Tubulin-Different-Phenotype (%) [2]: 47%
Total Cell Count [2]: 82
Population Apoptotic (%) [3]: 86%
Population Fragmented Nuclei (%) [3]: 27%
Population Healthy Nuclei (%) [3]: 60%
Population Hoechst High Intensity Objects (%) [3]: 15%
Population Membrane Permeable-Phenotype (%) [3]: 1%
Population Mitotic Cells (%) [3]: 13%
Population Normal (%) [3]: 84%
Population Pyknosed Nuclei (%) [3]: 12%
Total Cell Count [3]: 212
Population Apoptotic (%) [4]: 80%
Population Fragmented Nuclei (%) [4]: 54%
Population Healthy Nuclei (%) [4]: 36%
Population Hoechst High Intensity Objects (%) [4]: 38%
Population Membrane Permeable-Phenotype (%) [4]: 4%
Population Mitochondria Different-Phenotype (%) [4]: 4%
Population Mitotic Cells (%) [4]: 20%
Population Normal (%) [4]: 61%
Population Pyknosed Nuclei (%) [4]: 8%
Population Tubulin-Different-Phenotype (%) [4]: 0%
Total Cell Count [4]: 92
Population Apoptotic (%) [5]: 85%
Population Fragmented Nuclei (%) [5]: 27%
Population Healthy Nuclei (%) [5]: 62%
Population Hoechst High Intensity Objects (%) [5]: 11%
Population Membrane Permeable-Phenotype (%) [5]: 8%
Population Mitochondria Different-Phenotype (%) [5]: 8%
Population Mitotic Cells (%) [5]: 14%
Population Normal (%) [5]: 88%
Population Pyknosed Nuclei (%) [5]: 10%
Population Tubulin-Different-Phenotype (%) [5]: 19%
Total Cell Count [5]: 226
Population Apoptotic (%) [6]: 50%
Population Fragmented Nuclei (%) [6]: 63%
Population Healthy Nuclei (%) [6]: 32%
Population Hoechst High Intensity Objects (%) [6]: 31%
Population Membrane Permeable-Phenotype (%) [6]: 10%
Population Mitochondria Different-Phenotype (%) [6]: 21%
Population Mitotic Cells (%) [6]: 50%
Population Normal (%) [6]: 68%
Population Pyknosed Nuclei (%) [6]: 3%
Population Tubulin-Different-Phenotype (%) [6]: 31%
Total Cell Count [6]: 85
Population Apoptotic (%) [7]: 80%
Population Fragmented Nuclei (%) [7]: 26%
Population Healthy Nuclei (%) [7]: 62%
Population Hoechst High Intensity Objects (%) [7]: 9%
Population Membrane Permeable-Phenotype (%) [7]: 0%
Population Mitochondria Different-Phenotype (%) [7]: 4%
Population Mitotic Cells (%) [7]: 19%
Population Normal (%) [7]: 90%
Total Cell Count [7]: 214
Population Apoptotic (%) [8]: 50%
Population Fragmented Nuclei (%) [8]: 54%
Population Healthy Nuclei (%) [8]: 35%
Population Hoechst High Intensity Objects (%) [8]: 35%
Population Membrane Permeable-Phenotype (%) [8]: 5%
Population Mitochondria Different-Phenotype (%) [8]: 10%
Population Mitotic Cells (%) [8]: 50%
Population Normal (%) [8]: 64%
Population Pyknosed Nuclei (%) [8]: 10%
Population Tubulin-Different-Phenotype (%) [8]: 0%
Total Cell Count [8]: 88

CC[C@@]1(O)C(=O)OCc2c1cc1n(c2=O)Cc2cc3ccccc3nc2-1 [CAMPTOTHECIN]
Population Apoptotic (%) [1]: 68% and 80%
Population Fragmented Nuclei (%) [1]: 42% and 41% and 43%
Population Healthy Nuclei (%) [1]: 49% and 43% and 37%
Population Membrane Permeable-Phenotype (%) [1]: 10% and 7% and 5%
Population Mitochondria Different-Phenotype (%) [1]: 3% and 9% and 7%
Population Mitotic Cells (%) [1]: 31% and 20% and 19%
Population Normal (%) [1]: 84% and 52% and 47%
Population Pyknosed Nuclei (%) [1]: 8% and 15% and 19%
Total Cell Count [1]: 256 and 440 and 382
Population Fragmented Nuclei (%) [2]: 64% and 80%
Population Healthy Nuclei (%) [2]: 32% and 19% and 34%
Population Hoechst High Intensity Objects (%) [2]: 37% and 59% and 67%
Population Membrane Permeable-Phenotype (%) [2]: 15% and 16% and 6%
Population Mitochondria Different-Phenotype (%) [2]: 10% and 12% and 30%
Population Normal (%) [2]: 62% and 40% and 32%
Population Pyknosed Nuclei (%) [2]: 3% and 0% and 1%
Population Tubulin-Different-Phenotype (%) [2]: 21% and 28% and 24%
Population Apoptotic (%) [3]: 87%
Population Fragmented Nuclei (%) [3]: 34%
Population Healthy Nuclei (%) [3]: 43%
Population Hoechst High Intensity Objects (%) [3]: 27%
Population Membrane Permeable-Phenotype (%) [3]: 3%
Population Mitochondria Different-Phenotype (%) [3]: 11%
Population Mitotic Cells (%) [3]: 12%
Population Normal (%) [3]: 72%
Population Pyknosed Nuclei (%) [3]: 21%
Population Tubulin-Different-Phenotype (%) [3]: 9%
Total Cell Count [3]: 198
Population Apoptotic (%) [4]: 50%
Population Fragmented Nuclei (%) [4]: 65%
Population Healthy Nuclei (%) [4]: 30%
Population Hoechst High Intensity Objects (%) [4]: 41%
Population Membrane Permeable-Phenotype (%) [4]: 7%
Population Mitochondria Different-Phenotype (%) [4]: 7%
Population Mitotic Cells (%) [4]: 50%
Population Normal (%) [4]: 58%
Population Pyknosed Nuclei (%) [4]: 4%
Population Tubulin-Different-Phenotype (%) [4]: 7%
Total Cell Count [4]: 74
Population Apoptotic (%) [5]: 78% and 72% and 90%
Population Fragmented Nuclei (%) [5]: 39% and 40% and 34%
Population Healthy Nuclei (%) [5]: 48% and 43% and 55%
Population Membrane Permeable-Phenotype (%) [5]: 10% and 4% and 6%
Population Mitochondria Different-Phenotype (%) [5]: 7% and 15% and 8%
Population Mitotic Cells (%) [5]: 21% and 27% and 9%
Population Normal (%) [5]: 54% and 49% and 89%
Population Pyknosed Nuclei (%) [5]: 12% and 16% and 10%
Population Tubulin-Different-Phenotype (%) [5]: 16% and 11% and 12%
Total Cell Count [5]: 414 and 405 and 222
Population Fragmented Nuclei (%) [6]: 57% and 80% and 66%
Population Healthy Nuclei (%) [6]: 40% and 18% and 32%
Population Hoechst High Intensity Objects (%) [6]: 44% and 56% and 68%
Population Membrane Permeable-Phenotype (%) [6]: 15% and 16% and 0%
Population Mitochondria Different-Phenotype (%) [6]: 25% and 16% and 28%
Population Normal (%) [6]: 55% and 43% and 31%
Population Pyknosed Nuclei (%) [6]: 2% and 1%
Population Tubulin-Different-Phenotype (%) [6]: 20% and 29% and 36%
Population Apoptotic (%) [7]: 85%
Population Fragmented Nuclei (%) [7]: 34%
Population Healthy Nuclei (%) [7]: 45%
Population Hoechst High Intensity Objects (%) [7]: 28%
Population Membrane Permeable-Phenotype (%) [7]: 6%
Population Mitochondria Different-Phenotype (%) [7]: 9%
Population Mitotic Cells (%) [7]: 14%
Population Normal (%) [7]: 71%
Population Pyknosed Nuclei (%) [7]: 19%
Population Tubulin-Different-Phenotype (%) [7]: 7%
Total Cell Count [7]: 201
Population Apoptotic (%) [8]: 100%
Population Fragmented Nuclei (%) [8]: 65%
Population Healthy Nuclei (%) [8]: 31%
Population Hoechst High Intensity Objects (%) [8]: 42%
Population Membrane Permeable-Phenotype (%) [8]: 0%
Population Mitochondria Different-Phenotype (%) [8]: 0%
Population Mitotic Cells (%) [8]: 0%
Population Normal (%) [8]: 57%
Population Pyknosed Nuclei (%) [8]: 2%
Total Cell Count [8]: 77
